The text below walks through data of ChEMBL document CHEMBL4152203, “Antiproliferative hydrogen sulfide releasing evodiamine derivatives and their apoptosis inducing properties” (Eur J Med Chem, 2018).

One experiment has as its system Bel-7402. Nature of the experiment: Antiproliferative activity against human Bel7402 cells after 72 hrs by MTT assay. The class given is functional, cell-based. Conditions: Bel-7402, 72 h. The procedure, abridged: (§1)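 Cells seeded and pre-incubated 24 h at 37 °C, 5% CO2, then exposed to compounds for 72 h. MTT (5 mg/mL stock) added for 4 h, formazan dissolved in DMSO for 10 min at room temperature, absorbance read at 570 nm. 0.1% DMSO as negative and 5-FU as positive reference. IC50 derived from inhibition ratios; mean ± SD of three independent experiments.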
In general terms: Tetrazolium assays rely on reduction of a dye to a coloured formazan, in cell work by metabolically active cells.

The test system of the next experiment is MCF7. In words: Antiproliferative activity against human MCF7 cells after 72 hrs by MTT assay. In kind it is functional, cell-based. Conditions: MCF7, 72 h. The procedure, abridged:
as §1

A further experiment relates to SGC-7901. Nature of the experiment: Antiproliferative activity against human SGC7901 cells after 72 hrs by MTT assay. To be noted: SGC-7901, 72 h. The class given is functional, cell-based. The procedure, abridged: as §1
A further experiment relates to Caco-2. In words: Antiproliferative activity against human Caco2 cells after 72 hrs by MTT assay. The class given is functional, cell-based. To be noted: Caco-2, 72 h. An outline of the steps: as §1
Another experiment has as its system HL-60. Nature of the experiment: Antiproliferative activity against human HL60 cells after 72 hrs by MTT assay. In kind it is functional, cell-based. To be noted: HL-60, 72 h. The procedure, abridged:
as §1

The test system of the next experiment is PBMC. Nature of the experiment: Antiproliferative activity against human PBMC cells after 72 hrs by MTT assay. In kind it is cell-based. The procedure, abridged:
as §1

In general, IC50 refers to the point on the concentration scale where inhibition reaches its midpoint. Read a high IC50 as weaker potency. Regarding `O=c1[nH]cc(F)c(=O)[nH]1` [FLUOROURACIL], the IC50 in the experiment with Bel-7402 was 19 µM; with MCF7 it was 26.9 µM; in the experiment on SGC-7901 it was 19.8 µM; in the experiment with Caco-2, 38.8 µM; in the experiment on HL-60 it was 3.46 µM.
On to `CN1c2ccccc2C(=O)N2CCc3c(n(CC(=O)Oc4ccc(-c5cc(=S)ss5)cc4)c4ccccc34)C21` (stereo not drawn), for which the IC50 in the experiment on Bel-7402 is 25.8 µM; in the experiment with MCF7, 47.5 µM; in the experiment with SGC-7901, 26.8 µM; in the experiment with Caco-2 it was 22.9 µM; in the experiment on HL-60, greater than 50 µM; in the experiment on PBMC, greater than 100 µM.
For the compound `CN1c2ccccc2C(=O)N2CCc3c(n(CC(=O)OCCOc4ccc(-c5cc(=S)ss5)cc4)c4ccccc34)C21` (stereo not drawn), the IC50 with Bel-7402 is 26.8 µM; with MCF7, 38.4 µM; in the experiment on SGC-7901, 32.9 µM; in the experiment on Caco-2, 6.35 µM; in the experiment on HL-60 it was 1.92 µM; in the experiment on PBMC, greater than 100 µM.
For `CN1c2ccccc2C(=O)N2CCc3c(n(CCCOCCCOC(=O)CCCCC4CCSS4)c4ccccc34)C21` (stereo not drawn), the IC50 with Bel-7402 is greater than 50 µM; in the experiment on MCF7 it was 22.4 µM; in the experiment with SGC-7901, 31 µM; in the experiment on Caco-2, 5.14 µM; in the experiment with HL-60, 9.38 µM; in the experiment on PBMC, greater than 100 µM.
`CN1c2ccccc2C(=O)N2CCc3c(n(CCCCC(=O)OCCCOc4ccc(-c5cc(=S)ss5)cc4)c4ccccc34)C21` (stereo not drawn): the IC50 in the experiment with Bel-7402 was 30.5 µM; in the experiment on MCF7, greater than 50 µM; in the experiment with SGC-7901 it was greater than 50 µM; with Caco-2, 3.05 µM; in the experiment with HL-60, 0.99 µM; with PBMC, greater than 100 µM.
As to `O=C(O)CCCCC1CCSS1` (stereo not drawn) [LIPOIC ACID, ALPHA], the IC50 in the experiment with Bel-7402 is greater than 50 µM; in the experiment on MCF7, greater than 50 µM; in the experiment with SGC-7901, greater than 50 µM; with Caco-2, 14.3 µM; in the experiment with HL-60 it was 16.4 µM; in the experiment with PBMC it was greater than 100 µM.
Turning to `CN1c2ccccc2C(=O)N2CCc3c(n(CCOC(=O)CCCCC4CCSS4)c4ccccc34)C21` (stereo not drawn), the IC50 with Bel-7402 was 20.5 µM; with MCF7, 9.47 µM; in the experiment with SGC-7901 it was greater than 50 µM; in the experiment with Caco-2, 3.18 µM; in the experiment on HL-60, 0.97 µM; with PBMC, greater than 100 µM.
Turning to `CN1c2ccccc2C(=O)N2CCc3c(n(CCCC(=O)OCCOc4ccc(-c5cc(=S)ss5)cc4)c4ccccc34)C21` (stereo not drawn), the IC50 in the experiment with Bel-7402 is 45.2 µM; in the experiment on MCF7 it was 40.2 µM; in the experiment with SGC-7901 it was 47.4 µM; in the experiment on Caco-2, 4.18 µM; with HL-60, 1.03 µM; in the experiment on PBMC, greater than 100 µM.
As to `CN1c2ccccc2C(=O)N2CCc3c(n(CC(=O)OCCCCOc4ccc(-c5cc(=S)ss5)cc4)c4ccccc34)C21` (stereo not drawn), the IC50 is greater than 50 µM in the experiment with Bel-7402; greater than 50 µM with MCF7; greater than 50 µM with SGC-7901; 4.34 µM in the experiment on Caco-2; 0.83 µM in the experiment on HL-60; greater than 100 µM with PBMC.
Turning to `CN1c2ccccc2C(=O)N2CCc3c(n(CC(=O)OCCCOc4ccc(-c5cc(=S)ss5)cc4)c4ccccc34)C21` (stereo not drawn), the half-inhibitory concentration (IC50) was 34.2 µM in the experiment with Bel-7402; 27.9 µM in the experiment with MCF7; 24.7 µM in the experiment on SGC-7901; 5.1 µM in the experiment with Caco-2; 2.74 µM in the experiment on HL-60; greater than 100 µM in the experiment on PBMC.
In the case of `Oc1ccc(-c2cc(=S)ss2)cc1`, the IC50 in the experiment on Bel-7402 was greater than 50 µM; in the experiment with MCF7, greater than 50 µM; in the experiment on SGC-7901 it was greater than 50 µM; with Caco-2 it was 35.5 µM; with HL-60, 25.9 µM; in the experiment on PBMC it was greater than 100 µM.
Regarding `CN1c2ccccc2C(=O)N2CCc3c(n(CCCC(=O)OCCCOc4ccc(-c5cc(=S)ss5)cc4)c4ccccc34)C21` (stereo not drawn), the IC50 was greater than 50 µM in the experiment on Bel-7402; greater than 50 µM with MCF7; greater than 50 µM with SGC-7901; 2.81 µM with Caco-2; 1.04 µM in the experiment on HL-60; greater than 100 µM in the experiment on PBMC.
With `CN1c2ccccc2C(=O)N2CCc3c([nH]c4ccccc34)C21` (stereo not drawn), the half-inhibitory concentration (IC50) stood at 1.19 µM in the experiment on Bel-7402; 28.5 µM in the experiment on MCF7; 6.93 µM with SGC-7901; 2.73 µM with Caco-2; 1.36 µM in the experiment on HL-60; 21 µM with PBMC.
As to `CN1c2ccccc2C(=O)N2CCc3c(n(CCCCC(=O)Oc4ccc(-c5cc(=S)ss5)cc4)c4ccccc34)C21` (stereo not drawn), the IC50 with Bel-7402 was greater than 50 µM; in the experiment with MCF7, 48.7 µM; in the experiment on SGC-7901, 30.2 µM; with Caco-2 it was 38.1 µM; in the experiment on HL-60, greater than 50 µM; with PBMC, greater than 100 µM.
In the case of `CN1c2ccccc2C(=O)N2CCc3c(n(CCCCCCOC(=O)CCCCC4CCSS4)c4ccccc34)C21` (stereo not drawn), the IC50 with Bel-7402 is 22.1 µM; with MCF7, 28 µM; with SGC-7901 it was 35.7 µM; in the experiment on Caco-2 it was 4.88 µM; in the experiment on HL-60 it was 3.49 µM; with PBMC, greater than 100 µM.
Regarding `CN1c2ccccc2C(=O)N2CCc3c(n(CCCC(=O)Oc4ccc(-c5cc(=S)ss5)cc4)c4ccccc34)C21` (stereo not drawn), the IC50 with Bel-7402 was greater than 50 µM; in the experiment on MCF7 it was greater than 50 µM; in the experiment on SGC-7901, greater than 50 µM; in the experiment with Caco-2, 4.08 µM; in the experiment on HL-60 it was 14.1 µM; in the experiment with PBMC, greater than 100 µM.
`CN1c2ccccc2C(=O)N2CCc3c(n(CCCOC(=O)CCCCC4CCSS4)c4ccccc34)C21` (stereo not drawn): the IC50 was greater than 50 µM in the experiment on Bel-7402; 39.7 µM in the experiment on MCF7; greater than 50 µM in the experiment with SGC-7901; 2.84 µM in the experiment on Caco-2; 2.09 µM in the experiment with HL-60; greater than 100 µM with PBMC.
As for `CN1c2ccccc2C(=O)N2CCc3c(n(CCCCC(=O)OCCOc4ccc(-c5cc(=S)ss5)cc4)c4ccccc34)C21` (stereo not drawn), the IC50 in the experiment with Bel-7402 is 41.4 µM; in the experiment on MCF7, 29.7 µM; in the experiment on SGC-7901, 43.6 µM; with Caco-2, 4.22 µM; in the experiment on HL-60 it was 2.09 µM; with PBMC, greater than 100 µM.
For `CN1c2ccccc2C(=O)N2CCc3c(n(CCCC(=O)OCCCCOc4ccc(-c5cc(=S)ss5)cc4)c4ccccc34)C21` (stereo not drawn), the IC50 was 45 µM in the experiment with Bel-7402; 29.1 µM in the experiment with MCF7; greater than 50 µM in the experiment on SGC-7901; 3.87 µM in the experiment on Caco-2; 0.7 µM with HL-60; greater than 100 µM in the experiment on PBMC.
